Sampled rows, rich in hits. Any-hit rate of the full collection: about 2.6%.
Platelet DG rel: platelet dense granule release activity; 0.22% of 300,000 active; inhibition, %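 (compounds screened at 7.5 µM in platelet-rich plasma)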; AID 1663; human platelet-rich plasma, SFLLRN dense granule ATP release, luminescence;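 active = mean replicate score, as percent of positive control, at or above 50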
SENP1 FRET inh: SENP1 (human) catalytic domain inhibition. 0.21% of 360,000 active. AID 624204. inhibition, % at 10 µM. recombinant SENP1 catalytic domain, CyPet-SUMO1-YPet FRET cleavage. Q9P0U3;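 active = inhibition at least 30% at 10 µM, raw YFP signal under a set limit, fluorescence ratio 0.5 to 1.5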
Target sequence (Q9P0U3 419-644 limits assumed): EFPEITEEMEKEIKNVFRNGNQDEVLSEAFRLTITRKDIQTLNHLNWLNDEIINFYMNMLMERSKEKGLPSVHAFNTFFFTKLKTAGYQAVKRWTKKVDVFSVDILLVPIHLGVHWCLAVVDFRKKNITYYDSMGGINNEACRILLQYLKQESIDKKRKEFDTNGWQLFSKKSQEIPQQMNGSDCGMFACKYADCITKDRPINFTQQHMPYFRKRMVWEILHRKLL
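material = recombinant human SENP1 catalytic domain, His6-tagged | quantity = 20 pM enzyme | reagent = 25 nM SUMO1 FRET substrate | compound dosing = 10 µM single point, 0.5% DMSO | timing = 50 min enzyme reaction, room temperature, light-protected | detection = FRET, CFP and YFP emission | control set = no-enzyme low, enzyme-DMSO high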
SENP7 inh: SENP7 protease inhibition | recombinant SENP7, Z-RLRGG-aminoluciferin luminescence, 40 min | 1.5% of 330,000 active | Q9BQF6 | inhibition, % at 5 µM;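 active = inhibition above about 50% at the single test dose, limit read from the data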
Target sequence (Q9BQF6 706-1050 limits assumed): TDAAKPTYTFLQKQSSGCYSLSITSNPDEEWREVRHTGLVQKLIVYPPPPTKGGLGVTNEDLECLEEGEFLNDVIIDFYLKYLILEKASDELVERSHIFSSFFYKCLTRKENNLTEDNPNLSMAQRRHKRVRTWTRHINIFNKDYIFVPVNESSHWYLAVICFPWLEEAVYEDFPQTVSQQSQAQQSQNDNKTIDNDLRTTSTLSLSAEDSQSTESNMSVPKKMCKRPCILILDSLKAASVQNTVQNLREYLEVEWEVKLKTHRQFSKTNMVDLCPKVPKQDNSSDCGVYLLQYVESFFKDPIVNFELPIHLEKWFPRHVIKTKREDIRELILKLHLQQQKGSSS
SENP6 inh: blocks the human protease SENP6; Recombinant SENP6 catalytic domain, aminoluciferin luminescence; inhibition, % at 10 µM; 1.8% of 330,000 active;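 active = inhibition above about 50% at the single tested dose, limit read from the data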
SENP8 block-1: blocks human SENP8 cleavage of Nedd8 substrate; Q96LD8; AID 602440; 0.64% of 360,000 active; inhibition, % at 20 µM; recombinant SENP8, Nedd8 substrate fluorescence; in the data active = inhibition mostly above about 40%, no sharp cut-off; inactive = mostly below about 27%
SENP8 block-2: blocks the human protease SENP8. 1.2% of 330,000 active. inhibition, % at 10 µM. purified SENP8, Z-RLRGG-aminoluciferin cleavage, luminescence; in the data active = inhibition above about 50%
SENP8 conf: confirmation of human SENP8 protease inhibitors | AID 488912 | Recombinant SENP8, Z-RLRGG-aminoluciferin luminescence, 60 min | inhibition, % at 12.5 µM | shares compounds with SENP7 inh | 40% of 6,200 active;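 active = mean inhibition across replicates above about 50%, limit read from the data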
SENP6 confirm: confirmation of human SENP6 protease inhibitors. shares compounds with SENP7 inh. recombinant SENP6, Z-RLRGG-aminoluciferin luminescence. inhibition, % at 12.5 µM. 58% of 6,200 active
SENP7 conf: human SENP7 inhibition, confirmed; shares compounds with SENP7 inh; recombinant SENP7, Z-RLRGG-aminoluciferin luminescence, 40 min; inhibition, % at 12.5 µM; 69% of 6,200 active
Casp3 SENP sel: caspase-3 inhibition (SENP selectivity assay) | shares compounds with SENP7 inh | inhibition, % at 12.5 µM | purified caspase-3, Z-DEVD-aminoluciferin luminescence, 60 min | 60% of 6,200 active;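 active = mean inhibition above about 50%, limit read from the data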
SENP luc ctr: luminescence interference (SENP counter-screen); 39% of 6,200 active; shares compounds with SENP7 inh; Pre-incubated SENP8/Z-RLRGG-aminoluciferin, luciferase luminescence interference; inhibition, % at 12.5 µM;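 active = mean inhibition above about 50% when retested at one dose, limit read from the data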
Of the large screens only hits and unclear results are named; the others gave an inactive call (follow-up assays come after a bar, where shown).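 The calls were made as follows, unless noted: active = mean inhibition above about 50% in the one-dose retest (limit read from the data); inactive = the rest.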

Cc1ccc(NC(=O)CCCC(=O)OC(C)C(=O)c2ccccc2)cc1 (stereo not given)	none
c1ccc(N2CCN(c3nc4cc5c(cc4s3)OCCO5)CC2)cc1	none
O=C1C=C(c2ccc(Br)c3ccccc23)C[C@@H](c2ccc3c(c2)OCO3)C1	none (no result: Platelet DG rel)
Oc1ccccc1-c1cc(-c2ccc3c(c2)OCCO3)n[nH]1	SENP6 inh 97, SENP8 block-2 95 | SENP8 conf 97 | SENP6 confirm 99 | SENP7 conf 103 | Casp3 SENP sel 92 | SENP luc ctr 68
CCCOC(=O)/C(=C\c1ccc([N+](=O)[O-])o1)NC(=O)c1ccccc1	none
COCC(=O)NC1CCN(S(=O)(=O)c2cccc(C(C)=O)c2)CC1	none
COc1cccc(NC(=O)c2ccc(NCCCN3CC(C)CC(C)C3)c([N+](=O)[O-])c2)c1 (stereo not given)	none (no result: SENP7 inh, SENP6 inh, SENP8 block-2)
Cc1ccc(-c2cc3c(nn2)-c2ccccc2C3=O)cc1	SENP7 inh 99.0, SENP6 inh 96.1, SENP8 block-1 48.9, SENP8 block-2 95.9 | SENP8 conf 85.4 | SENP6 confirm 95.4 | SENP7 conf 99.4 | Casp3 SENP sel 89.1 | SENP luc ctr inactive
CC(C)(C)c1ccc(C(=O)NC(=S)Nc2nc3c(s2)CCCC3)cc1	none
Fc1cccc2sc(N3CCCCC3)nc12	SENP6 inh 59.4 | SENP8 conf inactive | SENP6 confirm inactive | SENP7 conf 71.2 | Casp3 SENP sel inactive | SENP luc ctr inactive
Cc1ccc([N+](=O)[O-])cc1S(=O)(=O)Nc1cccc(-c2ccc(N3CCCC3)nn2)c1	SENP6 inh 90, SENP8 block-2 83 | SENP8 conf 62 | SENP6 confirm 76 | SENP7 conf 87 | Casp3 SENP sel 70 | SENP luc ctr inactive
CCN(CC)S(=O)(=O)c1cccc(C(=O)NNC(=O)C2=NN(c3ccccc3)C(=O)CC2)c1	none
O=C(Nc1cccnc1)c1ccc(-c2ccccc2)cc1	SENP7 inh 82, SENP8 block-2 66 | SENP8 conf 51 | SENP6 confirm 70 | SENP7 conf 96 | Casp3 SENP sel 75 | SENP luc ctr inactive
O=C(Nc1ccc(Cl)cn1)c1ccccc1F	SENP7 inh 80, SENP6 inh 82, SENP8 block-2 64 | SENP8 conf inactive | SENP6 confirm 71 | SENP7 conf 93 | Casp3 SENP sel 85 | SENP luc ctr inactive
O=C(Nc1ccc(N2CCOCC2)c2nonc12)C1CCCC1	none
O=C(COc1ccc(Cl)cc1Cl)Nc1ccc(Cl)cn1	SENP6 inh 84, SENP8 block-2 72 | SENP8 conf inactive | SENP6 confirm inactive | SENP7 conf inactive | Casp3 SENP sel 59 | SENP luc ctr inactive
CC(=O)c1ccc(NC(=O)c2cnn3ccccc23)cc1	SENP6 inh 56.1 | SENP8 conf inactive | SENP6 confirm inactive | SENP7 conf 73.4 | Casp3 SENP sel 72.7 | SENP luc ctr 59.6
CC1=CC(c2ccccc2)=Nc2ccc(C)cc2N1	SENP6 inh 60 | SENP8 conf 55 | SENP6 confirm inactive | SENP7 conf 66 | Casp3 SENP sel 81 | SENP luc ctr 80
Cc1ccsc1C(=O)NNC(=O)c1cccc(S(=O)(=O)N2CCCC2)c1	none (no result: Platelet DG rel)
O=C(N/N=C/CCc1ccccc1)C1CCCCC1	none
CC(C)=CCC/C(C)=C/COc1ccc2ccc(=O)oc2c1	none
CSCCC(NC(=O)COc1cccc2ccccc12)C(=O)O (stereo not given)	none
O=C(COC(=O)c1ccco1)NCc1ccc2c(c1)OCO2	SENP6 inh 58 | SENP8 conf inactive | SENP6 confirm inactive | SENP7 conf inactive | Casp3 SENP sel inactive | SENP luc ctr inactive
COc1cccc2oc3ccc(C#CC4(N)CCCCC4)cc3c(=O)c12	SENP6 inh 53.6 | SENP8 conf 55.4 | SENP6 confirm 51.9 | SENP7 conf 81.3 | Casp3 SENP sel 70.2 | SENP luc ctr inactive
O=C(COC(=O)c1ccc([N+](=O)[O-])s1)NCc1ccc(F)cc1	SENP7 inh 52, SENP6 inh 76, SENP8 block-2 67 | SENP8 conf inactive | SENP6 confirm 85 | SENP7 conf inactive | Casp3 SENP sel inactive | SENP luc ctr inactive
CC(/C=N/NC(=O)c1cccc(F)c1)=C\c1ccccc1	SENP7 inh 79, SENP6 inh 83, SENP8 block-2 67 | SENP8 conf 76 | SENP6 confirm 78 | SENP7 conf 95 | Casp3 SENP sel 82 | SENP luc ctr 71
Cn1c(=O)[nH]c(=O)c2c1nc(N1CCCC1)n2CCO	none
COc1cccc(N=NC2C(=O)N(C(N)=S)N=C2C)c1 (stereo not given)	SENP7 inh 68, SENP6 inh 85, SENP8 block-2 79 | SENP8 conf 71 | SENP6 confirm 86 | SENP7 conf 98 | Casp3 SENP sel 91 | SENP luc ctr inactive
FC(F)(F)c1cccc(-c2nc3nc(Cl)c(Cl)nc3[nH]2)c1	SENP7 inh 91.5, SENP6 inh 95.1, SENP8 block-2 93.4 | SENP8 conf 96.6 | SENP6 confirm 97.7 | SENP7 conf 101.7 | Casp3 SENP sel 91.8 | SENP luc ctr 86.8
Cc1cc(C)n2cc(CSc3nncn3C)nc2n1	none
O=C(O)c1cccnc1Nc1ccc(Cl)cc1	SENP6 inh 66, SENP8 block-2 56 | SENP8 conf 72 | SENP6 confirm 70 | SENP7 conf 85 | Casp3 SENP sel 72 | SENP luc ctr 74
COC(=O)C1=C(C(=O)OC)C2C=CC1C1C(OC(C)=O)C(OC(C)=O)C21 (stereo not given)	none (no result: Platelet DG rel, SENP7 inh, SENP6 inh, SENP8 block-2)
O=C(N/N=C/c1ccc(Cl)cc1Cl)c1cccc(F)c1	SENP7 inh 88, SENP6 inh 89, SENP8 block-2 77 | SENP8 conf inactive | SENP6 confirm inactive | SENP7 conf inactive | Casp3 SENP sel inactive | SENP luc ctr inactive
O=C(OCC(=O)c1ccc[nH]1)c1ccc([N+](=O)[O-])cc1	none (no result: Platelet DG rel)
CC(=O)NCc1ccc(S(=O)(=O)NC(C)CCc2ccccc2)cc1 (stereo not given)	none
CN(C(=O)C1CCC(=O)N(CCc2ccc(Cl)cc2)C1)C1CCOCC1 (stereo not given)	none
CCCCCn1c(N)c(C#N)c2nc3ccccc3nc21	none
O=c1[nH]c2ccccc2c2ccccc12	none
O=C(COc1ccc(Cl)cc1Cl)Nc1cccc(-c2ccc(N3CCOCC3)nn2)c1	SENP7 inh 76 | SENP8 conf inactive | SENP6 confirm inactive | SENP7 conf inactive | Casp3 SENP sel inactive | SENP luc ctr inactive
CN1CCN([C@@H]2CS(=O)(=O)N[C@H]2COCc2ccccc2)CC1	none (no result: Platelet DG rel, SENP7 inh, SENP6 inh, SENP8 block-2)

Bioassay records (PubChem BioAssay)
